# Screening results (PubChem)
# SENP8 block-1: SENP8 (human) protease inhibition; AID 602440; Q96LD8; inhibition, % at 20 µM; 360,000 compounds, 0.64% hits; recombinant SENP8, Nedd8 substrate fluorescence; in the data active means inhibition mostly above about 40%, no sharp cut-off; inactive means mostly below about 27%
# Target sequence (Q96LD8 whole entry, looked up): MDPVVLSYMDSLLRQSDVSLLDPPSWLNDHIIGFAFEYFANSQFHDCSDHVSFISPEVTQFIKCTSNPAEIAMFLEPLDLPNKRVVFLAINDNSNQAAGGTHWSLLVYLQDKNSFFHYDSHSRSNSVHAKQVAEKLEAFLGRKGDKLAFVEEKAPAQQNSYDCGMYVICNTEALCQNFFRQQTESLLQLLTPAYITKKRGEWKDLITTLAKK
# Platelet DG rel: platelet dense granule release activity; inhibition, %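 (compounds screened at 7.5 µM in platelet-rich plasma)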; human platelet-rich plasma, SFLLRN dense granule ATP release, luminescence; 300,000 compounds, 0.22% hits;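 active means mean replicate score, as percent of positive control, at or above 50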
# SENP1 inh: inhibitors of human SENP1 SUMO protease catalytic domain | Q9P0U3 | recombinant SENP1 catalytic domain, CyPet-SUMO1-YPet FRET cleavage | inhibition, % at 10 µM | 360,000 compounds, 0.21% hits;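 active means inhibition at least 30% at 10 µM, raw YFP signal under a set limit, fluorescence ratio 0.5 to 1.5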;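 further: 0% = enzyme with DMSO and 100% = no enzyme wells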
#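 Assay system – human recombinant His6-tagged SENP1 catalytic domain enzyme · Input – SENP1 enzyme, 20 pM final · Buffer or medium – Tris pH 8 buffer plus EDTA, NaCl, BME, BSA, NP40, catalase · Schedule – 50 min reaction at room temperature · Technique – FRET read of cyan and yellow fluorescence · Control set – no-enzyme wells low, DMSO-plus-enzyme wells high control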
# SENP8 block-2: inhibitors of human SENP8 protease; Q96LD8; purified SENP8, Z-RLRGG-aminoluciferin cleavage, luminescence; 330,000 compounds, 1.2% hits; AID 2540; inhibition, % at 10 µM; in the data active means inhibition above about 50%
# SENP7 block: SENP7 protease inhibition | AID 434973 | Q9BQF6 | inhibition, % at 5 µM | recombinant SENP7, Z-RLRGG-aminoluciferin luminescence, 40 min | 330,000 compounds, 1.5% hits;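 active means inhibition above about 50% at the single test dose, limit read from the data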;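 further: plate controls were DMSO with enzyme for no effect and no enzyme buffer wells for full effect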
# Target sequence (Q9BQF6 706-1050 limits assumed): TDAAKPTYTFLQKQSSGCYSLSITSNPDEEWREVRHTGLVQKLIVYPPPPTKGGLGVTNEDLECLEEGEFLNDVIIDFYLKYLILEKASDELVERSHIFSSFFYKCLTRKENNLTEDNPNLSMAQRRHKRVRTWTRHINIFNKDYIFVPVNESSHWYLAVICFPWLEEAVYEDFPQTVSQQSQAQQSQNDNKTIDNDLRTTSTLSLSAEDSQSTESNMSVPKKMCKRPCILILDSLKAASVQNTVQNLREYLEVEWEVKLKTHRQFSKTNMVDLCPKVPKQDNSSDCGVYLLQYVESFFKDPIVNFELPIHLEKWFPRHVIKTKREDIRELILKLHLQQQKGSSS
# SENP6 block: inhibitors of human SENP6 protease. inhibition, % at 10 µM. 330,000 compounds, 1.8% hits. Recombinant SENP6 catalytic domain, aminoluciferin luminescence. Q9GZR1;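 active means inhibition above about 50% at the single tested dose, limit read from the data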;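 further: plate controls were DMSO wells with enzyme for no effect and DMSO wells lacking enzyme for full effect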
# An asterisk follows results filed as active; nt = not tested or not shown. In the library only some 2.6% were active in any assay of this set; here they are far more common.
SMILES,SENP8 block-1,Platelet DG rel,SENP1 inh,SENP8 block-2,SENP7 block,SENP6 block
Cc1cccc2nc(-c3cccnc3)c(Nc3ccccc3)n12,-256,-2,0,2,-1,-11
Cn1cccc1/C=C1\SC(=S)N(NC(=O)c2ccccc2O)C1=O,47*,12,-69,7,0,-19
O=C(NC(c1ccc(-c2ccccc2)cc1)c1cnccn1)C1CCN(CCCOc2ccccc2)CC1 (stereo unspecified),18,nt,-8,nt,nt,nt
Cc1c(N2C(=O)/C(=C\c3ccc(N(C)C)cc3)N(C)C2=S)c(=O)n(-c2ccccc2)n1C,34,nt,69*,nt,nt,nt
CN(C)C(/C=C/Nc1ccc(C#N)cc1)=C(C#N)C#N,22,0,-8,1,100*,-2
CN(CC(=O)Nc1ccccc1Cl)C(=O)C1CCN(C(=O)c2ccc(F)cc2)CC1,12,nt,0,-15,-5,9
O=C(NC1CCCC1)C1C(c2ccc(C(F)(F)F)cc2)=Nc2ccccc2N1C(=O)c1cc2ccccc2[nH]1 (stereo unspecified),-179,nt,-3,nt,nt,nt
COc1ccccc1NC(=O)CSc1nc(=O)n(CCN2CCOCC2)c2c1CCC2,7,-3,1,4,-9,-20
COc1ccc(N=Nc2n(C)c3ccccc3[n+]2C)cc1,nt,98*,nt,nt,nt,nt
CCN(c1ccccc1)S(=O)(=O)c1cccc(C(=O)NCCN2CCOCC2)c1,10,nt,0,-5,-1,-13
CC1=NN(c2ccccc2)C(=O)C1N=Nc1ccc(S(N)(=O)=O)cc1 (stereo unspecified),52*,-12,6,-8,-5,-57
O=C(COC(=O)C1CC1)Nc1ccc(N=Nc2ccccc2)cc1,43*,-15,1,-28,-2,-13
COc1ccc(/C=N/Nc2ncc(-c3ccccc3)cn2)c(OC)c1,-88,6,3,-1,-3,-24
Cn1cc(S(=O)(=O)N2CCOCC2)cc1C(=O)Nc1ccc(Cl)cc1,10,99*,0,1,-6,-13
CCN(CC)c1ccc(N2C(=O)CSC2=S)cc1,55*,-3,7,3,14,7
CCOC(=O)C1=C(C)Nc2ccccc2N=C1NC(=O)c1cc(C)on1,8,nt,2,-5,-8,-1
CC(C)C1C(=O)N(Cc2cn(CCC3OCCCO3)nn2)CCS(=O)(=O)N1Cc1ccc(-c2ccc(Cl)nc2)cc1 (stereo unspecified),3,nt,-1,nt,nt,nt
CCCC(=O)N(c1ccccc1)C1C=CS(=O)(=O)C1 (stereo unspecified),21,-11,1,2,2,0
CCOc1ccccc1CN1CCNC(=O)C1CC(=O)NC1CCCCCCC1 (stereo unspecified),-41,4,-7,-5,8,-10
COc1ccc(-c2nc(CS(=O)CC(=O)NCc3ccc(F)cc3)c(C)o2)cc1 (stereo unspecified),5,-2,2,-2,1,-9
O=C(CN1CCN(c2ccccc2)CC1)N1N=CCC1c1ccccc1 (stereo unspecified),15,78*,1,-2,2,-31
Cn1c(=O)c2c(nc(SCCN3CCOCC3)n2Cc2cccc3ccccc23)n(C)c1=O,3,0,3,-9,0,-31
Cc1c(O)ccc(/C(Cc2ccc3ccccc3n2)=N\O)c1O,12,0,-3,-4,-3,-12
CC1(C(=O)N2Cc3ccccc3C2)CCN1C(=O)C1(c2ccc(Cl)cc2)CC1 (stereo unspecified),1,nt,-1,nt,nt,nt
Cc1ccc2oc(-c3ccccc3C(=O)O)cc(=O)c2c1,-17,-37,3,-11,-1,-6
SMILES,SENP8 block-1,Platelet DG rel,SENP1 inh,SENP8 block-2,SENP7 block,SENP6 block
C=C[C@@H]1c2cc(C)ccc2N(S(=O)(=O)c2ccc(C)cc2)[C@H](c2ccc(OC(C)=O)cc2)C1(C#N)C#N,-2,nt,1,9,-1,-4
COc1ccc(CNC(=O)/C=C/[C@H]2O[C@@H](n3ccc(=O)[nH]c3=O)[C@H](O)[C@@H]2O)cc1,26,nt,1,nt,nt,nt
O=C1NC(=O)C2(CCC(C(=O)O)C2)N1 (stereo unspecified),26,50*,-1,2,-4,-17
C[C@]12C=CC(=O)C=C1CC[C@@H]1C2=CC[C@]2(C)[C@@H](C(=O)CN3CCN(c4cc(N5CCCC5)nc(N5CCCC5)n4)CC3)CC[C@@H]12,22,2,-67,76*,31,64*
O=C(NCO)c1cccnc1,6,nt,3,nt,nt,nt
O=c1[nH]c(=S)[nH]c2c1C(c1ccc(F)cc1)OC(C1CCCCC1)C2 (stereo unspecified),16,nt,2,nt,nt,nt
O=C(O)c1ccc(N/N=C/c2ccc3nccnc3c2)cc1,16,56*,37,97*,100*,98*
Cc1cc2cc3c(cc2nc1SCC(=O)N1c2ccccc2CC1C)OCO3 (stereo unspecified),-6,5,1,-2,-5,0
COC(=O)c1ccc(NC(=O)c2ccc(NC(=O)c3ccco3)cc2)cc1,-25,5,1,-4,-5,4
O=C1c2ccccc2C(=O)c2c1cccc2-n1nnc2ccccc21,32,8,0,0,5,-11
COc1ccc2nc(NC(=O)c3ccc4ncsc4c3)sc2c1,-337,14,-167,-9,-12,-16
N#Cc1ccc(OCc2ccc(C(=O)O)o2)cc1,6,-3,1,12,17,24
CCOC(=O)Cn1c(=O)n(Cc2ccco2)c(=O)c2ccc(C(=O)NC3CCCC3)cc21,4,90*,0,5,-6,-19
CCCCC1(C)NC(=O)N(CC(=O)Nc2cc(S(=O)(=O)N3CCOCC3)ccc2Cl)C1=O (stereo unspecified),-56,nt,-8,5,-4,-6
Cc1ncc(CN2CCC(N3CCC(C(=O)N4CCCC4)CC3)CC2)s1,-1,55*,-1,-7,3,-10
CC1=Nc2cccc3cccc(c23)N1C,44*,10,-45,-6,-1,-3
COc1cc(/C=C2\SC(N3CCC(C)CC3)=NC2=O)ccc1O,-80,15,63*,5,7,-10
O=C(Cn1nnc(-c2ccccc2)n1)N/N=C/c1cccc([N+](=O)[O-])c1O,27*,3,5,6,5,-7
CCN(CC(=O)Nc1ccc(Br)cc1)C(=O)c1nc2nc(C)cc(C)n2n1,12,nt,1,-11,10,7
O=C(c1ccccc1Cc1ccccc1)N1CCN(S(=O)(=O)c2ccccc2[N+](=O)[O-])CC1,5,0,2,6,-1,-12
O=c1cc(-c2ccc(O)c(O)c2)oc2ccc3ccccc3c12,-87,nt,0,96*,99*,95*
Cc1c(N/N=C(\C#N)C(=O)c2ccccc2)c(=O)n(-c2ccccc2)n1C,40*,-11,-5,nt,nt,nt
Cc1ccccc1-c1nnc(SCC(=O)N(C)C2CCS(=O)(=O)C2)n1C (stereo unspecified),15,nt,1,1,-6,11
Oc1ccc(-c2csc(Nc3ncccn3)n2)cc1,10,11,2,56*,72*,37
Nc1nonc1C(=O)N/N=C/c1ccc(-c2cccc(C(=O)O)c2)o1,nt,10,nt,27,3,58*
